# Measured values taken from PubChem BioAssay.
# Active and inactive are the calls of the source. Cut-off read from the data, not from the text of the source, unless noted: active = inhibition above about 30%; inactive = the rest.
# Tests used:
# [1] = HUVEC growth inhibition – cell-based, human, primary screen (AID 575;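 active = viability at or below 30% in both replicate assays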;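 note: 100% = median of untreated cell wells with 0.1% DMSO on each plate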); conditions: HUVEC proliferation, CellTiter-Glo luminescence, 72 h; at 10 µM; stronger effect = lower value
# In short: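 Test system: HUVEC primary cells. Quantity: 1250 endothelial cells in each well. Dosing: single-point 10 µM, DMSO 0.1% final. Incubation: 72 h treatment at 37 °C. Measured by: CTG luminescence. Control set: DMSO cell controls and MePR drug controls. Plate: collagen-coated 384-well format.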
# [2] = H69AR cell proliferation blockers – human, duplicate replicates, primary screen (AID 580;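 active = viability at or under a set limit in both replicates, limit being median viability minus 3 SD, cut at about 48% in these data, passing the limit was not always enough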;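 note: 100% = mean luminescence of untreated wells and 0% = no signal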); conditions: H69AR lung tumor cells viability, ATP luminescence, 72 h; at 10 µM; stronger effect = lower value
# [3] = MRP1 drug-resistance reversers in H69AR cells – cell-based, doxorubicin co-treatment, pilot screen (AID 601;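 active = viability loss from added drug above about 55%, and viability with drug at most 40%, in both replicates, limit read from the data, passing the limit was not always enough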); conditions: CellTiter-Glo, 72 h, at 10 µM; for differential viability (reversal): stronger effect = higher value
# [4] = yeast transport mutant growth inhibition pilot in 384-well plates, post-Golgi transport modulator project (AID 636; in the data active = inhibition above about 31%); conditions: absorbance 615 nm, about 18 h, stronger effect = higher value
# [5] = growth suppression of yeast trafficking mutant, preliminary HTS, modulators of trafficking downstream of Golgi apparatus project, 1536-format plate, OD 615 nm (AID 637); conditions: yeast transport mutant growth, absorbance 615 nm, 18 h; stronger effect = higher value
# [6] = H69AR cells + 2 uM doxorubicin, measured here: viability with 2 uM doxorubicin, stronger effect = lower value
# [7] = H69AR cells, compound alone cytotoxicity
SMILES,viability [1],viability [2],differential viability (reversal) ([3]; H69AR cells + 2 uM doxorubicin),"viability [3, 6] [%]","viability [3, 7] [%]",inhibition [4],inhibition [5]
N#Cc1cnc(SCC(=O)c2ccccc2)nc1N,95.5% (inactive),93.1% (inactive),16.2% (inactive),76.9,93.1,-6.93% (inactive),7.3% (inactive)
CC(C)C1N=C2c3ccccc3N=C(SCC(=O)NCCc3ccc(S(N)(=O)=O)cc3)N2C1=O (stereo not drawn),82.8% (inactive),86.7% (inactive),4.46% (inactive),82.3,86.7,-2.47% (inactive),4.13% (inactive)
O=C(COc1ccc(Cl)cc1)Nc1ncccn1,106% (inactive),107% (inactive),14.6% (inactive),92.6,107,-1.05% (inactive),4.13% (inactive)
Cc1cc(C(=O)Nc2cccc(O)c2)c(C)o1,87.1% (inactive),90% (inactive),3.61% (inactive),86.4,90,-4.55% (inactive),3.17% (inactive)
CCn1c(CSc2nc(C)cc(C)n2)nnc1SCC(=O)Nc1ccccc1,104% (inactive),89.5% (inactive),4.12% (inactive),85.4,89.5,-4.27% (inactive),-3.02% (inactive)
Cc1cccc(-n2c(N)c(C(=O)N3CCN(C)CC3)sc2=S)c1,101% (inactive),92.2% (inactive),8.09% (inactive),84.2,92.2,-0.39% (inactive),-7.3% (inactive)
O=C(Nc1ccc(S(=O)(=O)NCCc2ccccc2)cc1)c1ccc(Br)o1,72.4% (inactive),108% (inactive),16.8% (inactive),91.5,108,-1.32% (inactive),-6.35% (inactive)
Cc1noc(C)c1C(=O)Nc1sc(C)c(C)c1C#N,105% (inactive),95.5% (inactive),20.3% (inactive),75.2,95.5,-1.97% (inactive),2.86% (inactive)
c1ccc(OCc2nc3ccccc3[nH]2)cc1,85.4% (inactive),92.2% (inactive),1.59% (inactive),90.6,92.2,-3.6% (inactive),-4.13% (inactive)
CCN(CC)c1ccc2c(c1)C(=O)N(C)C2=O,71.6% (inactive),84.6% (inactive),2.22% (inactive),82.4,84.6,-0.66% (inactive),1.9% (inactive)
CN1CCCc2cc(C#N)c(=O)[nH]c21,99.7% (inactive),107% (inactive),8.18% (inactive),99.3,107,-5.71% (inactive),-2.38% (inactive)
C/C(Cl)=C\Cn1c(Nc2ccc(C)cc2)nc2c1c(=O)n(C)c(=O)n2C,77.5% (inactive),72.1% (inactive),-11.2% (inactive),83.2,72.1,-1.04% (inactive),1.75% (inactive)
CCOc1ccccc1N1CCN(S(=O)(=O)c2cccc3nsnc23)CC1,84.1% (inactive),86.1% (inactive),4.72% (inactive),81.4,86.1,0.26% (inactive),10.9% (inactive)
Cc1cccc(-n2ncc3c(NCc4ccccn4)ncnc32)c1,97.5% (inactive),89.6% (inactive),1.75% (inactive),87.8,89.6,-1.17% (inactive),-4.6% (inactive)
Cn1c(=O)c(=O)n(C)c2cc(S(=O)(=O)N3CCN(c4cccc(C(F)(F)F)c4)CC3)ccc21,73% (inactive),93.3% (inactive),-1% (inactive),94.3,93.3,0.4% (inactive),3.02% (inactive)
COc1ccc(S(=O)(=O)N2CCC(C(=O)NCc3ccco3)CC2)cc1,93.8% (inactive),86.6% (inactive),-1.91% (inactive),88.5,86.6,-4.53% (inactive),-3.97% (inactive)
CCOc1ccccc1N1C(=O)CC(Sc2ncccc2C(=O)O)C1=O (stereo not drawn),97% (inactive),99.9% (inactive),12.7% (inactive),87.2,99.9,-3.29% (inactive),1.59% (inactive)
CC1(C)NC(=O)N(CCCOc2ccc(Br)cc2Cl)C1=O,86% (inactive),89.7% (inactive),15.5% (inactive),74.3,89.7,-3.82% (inactive),4.29% (inactive)
CN=C(C)C1=C(O)C(C(=O)OC)C(C)(C)CC1=O (stereo not drawn),108% (inactive),98.5% (inactive),3.21% (inactive),95.3,98.5,-1.43% (inactive),2.7% (inactive)
Cc1nc(SCC(=O)CC(=O)OC(C)C)c(C#N)c(C)c1C,99.8% (inactive),95% (inactive),6.36% (inactive),88.7,95,-2.8% (inactive),3.33% (inactive)

SMILES,viability [1],viability [2],differential viability (reversal) ([3]; H69AR cells + 2 uM doxorubicin),"viability [3, 6] [%]","viability [3, 7] [%]",inhibition [4],inhibition [5]
COc1cccc(CN(C(=O)c2cc3ccccc3oc2=O)C2CC2)c1,99.1% (inactive),102% (inactive),5.67% (inactive),96.1,102,-0.13% (inactive),0% (inactive)
Cc1ccnc(NS(=O)(=O)c2ccc(N=CC3=C(O)CC(C)(C)CC3=O)cc2)n1,102% (inactive),97.1% (inactive),-0.37% (inactive),97.5,97.1,0.92% (inactive),-5.4% (inactive)
CCCC(=O)N1CCN(c2ccc(NC(=O)c3ccc(Br)o3)cc2)CC1,125% (inactive),104% (inactive),3.6% (inactive),101,104,1.58% (inactive),-2.22% (inactive)
COc1cccc(C(c2nnnn2Cc2ccccc2)N2CCN(C(=O)c3ccco3)CC2)c1OC (stereo not drawn),77.5% (inactive),82.3% (inactive),-9.06% (inactive),91.4,82.3,-1.84% (inactive),-6.35% (inactive)
Cc1c(N(C)C)nc2ccccc2c1N,83.8% (inactive),84.4% (inactive),-5.31% (inactive),89.7,84.4,-4% (inactive),2.54% (inactive)
CCS(=O)(=O)N1CCC(C(=O)NCc2cccs2)CC1,87.2% (inactive),99.3% (inactive),9.73% (inactive),89.6,99.3,-1.04% (inactive),-3.02% (inactive)
CCOC(=O)c1c(C)oc2ccc(O)c(CN(C)C)c12,77.4% (inactive),87.3% (inactive),3.6% (inactive),83.7,87.3,-6.1% (inactive),2.22% (inactive)
Cc1ccc(NC(=O)COc2nc(C)cs2)cc1,97.5% (inactive),91.5% (inactive),3.88% (inactive),87.6,91.5,-3.64% (inactive),2.7% (inactive)
Cc1cccc2cc(C(c3nnnn3C(C)(C)C)N3CCN(C(=O)c4ccco4)CC3)c(=O)[nH]c12 (stereo not drawn),86.4% (inactive),79.3% (inactive),-3.69% (inactive),83,79.3,-6.32% (inactive),0% (inactive)
O=C(Nc1ccc(S(=O)(=O)Nc2ccc(Cl)cc2)cc1)C1CCCO1 (stereo not drawn),62% (inactive),90.2% (inactive),0.92% (inactive),89.3,90.2,-6% (inactive),-5.4% (inactive)
Fc1c(F)c(F)c(CSc2nc3ccccc3[nH]2)c(F)c1F,105% (inactive),95.8% (inactive),11.8% (inactive),84,95.8,0.65% (inactive),3.02% (inactive)
COc1cccc(N2CCN(c3ncnc4c3[nH]c3ccc(F)cc34)CC2C)c1 (stereo not drawn),2.17% (active),3.55% (active),-1.01% (inactive),4.56,3.55,71% (active),29.6% (inactive)
COc1cc(C2C3=C(CC(C)(C)CC3=O)Nc3c2c(=O)[nH]c(=O)n3Cc2ccccc2)ccc1O (stereo not drawn),83.3% (inactive),93.7% (inactive),4.23% (inactive),89.5,93.7,0.26% (inactive),3.33% (inactive)
O=C(O)CCc1ccc(-c2cccs2)n1NC(=O)c1ccco1,105% (inactive),96.8% (inactive),8.25% (inactive),88.5,96.8,0.39% (inactive),9.05% (inactive)
CNCCC(Oc1ccc(C(F)(F)F)cc1)c1ccccc1 (stereo not drawn),54.1% (inactive),58.5% (inactive),-6.63% (inactive),65.2,58.5,2.47% (inactive),-3% (inactive)
S=c1[nH]nc(COc2ccccc2)n1C1CCCCC1,89.5% (inactive),81.6% (inactive),22.4% (inactive),59.2,81.6,-0.39% (inactive),6.35% (inactive)
CCOC(=O)NC(=O)CSc1nnc(C)s1,115% (inactive),105% (inactive),8.07% (inactive),96.5,105,-4.08% (inactive),3.65% (inactive)
COc1ccc(/C(O)=C2/C(=O)C(=O)N(Cc3cccnc3)C2c2ccncc2)cc1F (stereo not drawn),111% (inactive),97.4% (inactive),3.08% (inactive),94.3,97.4,-6.62% (inactive),0.16% (inactive)
CCC(=O)N1CCc2cc(Br)cc(S(=O)(=O)C3(C(=O)OC)CC3)c21,102% (inactive),90.8% (inactive),8.17% (inactive),82.6,90.8,-1.82% (inactive),0.79% (inactive)
